Tests used:
SUV39H2 = SUV39H2 (Homo sapiens, UniProt Q9H5I1); test: HMT selectivity assay; assay type: biochemical
In short: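 Triplicate reactions, 1 h at room temperature. Quenched with 7.5 M guanidine HCl; read as Flashplate CPM. Normalised to no-compound and no-enzyme wells. IC50 from 100 nM–100 μM; Ki = IC50/2.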

EHMT2/G9a = target: T1, EHMT2/G9a (Homo sapiens, UniProt Q96KQ7); test: HMT selectivity assay; assay type: biochemical
T1 sequence (Q96KQ7 1-1210): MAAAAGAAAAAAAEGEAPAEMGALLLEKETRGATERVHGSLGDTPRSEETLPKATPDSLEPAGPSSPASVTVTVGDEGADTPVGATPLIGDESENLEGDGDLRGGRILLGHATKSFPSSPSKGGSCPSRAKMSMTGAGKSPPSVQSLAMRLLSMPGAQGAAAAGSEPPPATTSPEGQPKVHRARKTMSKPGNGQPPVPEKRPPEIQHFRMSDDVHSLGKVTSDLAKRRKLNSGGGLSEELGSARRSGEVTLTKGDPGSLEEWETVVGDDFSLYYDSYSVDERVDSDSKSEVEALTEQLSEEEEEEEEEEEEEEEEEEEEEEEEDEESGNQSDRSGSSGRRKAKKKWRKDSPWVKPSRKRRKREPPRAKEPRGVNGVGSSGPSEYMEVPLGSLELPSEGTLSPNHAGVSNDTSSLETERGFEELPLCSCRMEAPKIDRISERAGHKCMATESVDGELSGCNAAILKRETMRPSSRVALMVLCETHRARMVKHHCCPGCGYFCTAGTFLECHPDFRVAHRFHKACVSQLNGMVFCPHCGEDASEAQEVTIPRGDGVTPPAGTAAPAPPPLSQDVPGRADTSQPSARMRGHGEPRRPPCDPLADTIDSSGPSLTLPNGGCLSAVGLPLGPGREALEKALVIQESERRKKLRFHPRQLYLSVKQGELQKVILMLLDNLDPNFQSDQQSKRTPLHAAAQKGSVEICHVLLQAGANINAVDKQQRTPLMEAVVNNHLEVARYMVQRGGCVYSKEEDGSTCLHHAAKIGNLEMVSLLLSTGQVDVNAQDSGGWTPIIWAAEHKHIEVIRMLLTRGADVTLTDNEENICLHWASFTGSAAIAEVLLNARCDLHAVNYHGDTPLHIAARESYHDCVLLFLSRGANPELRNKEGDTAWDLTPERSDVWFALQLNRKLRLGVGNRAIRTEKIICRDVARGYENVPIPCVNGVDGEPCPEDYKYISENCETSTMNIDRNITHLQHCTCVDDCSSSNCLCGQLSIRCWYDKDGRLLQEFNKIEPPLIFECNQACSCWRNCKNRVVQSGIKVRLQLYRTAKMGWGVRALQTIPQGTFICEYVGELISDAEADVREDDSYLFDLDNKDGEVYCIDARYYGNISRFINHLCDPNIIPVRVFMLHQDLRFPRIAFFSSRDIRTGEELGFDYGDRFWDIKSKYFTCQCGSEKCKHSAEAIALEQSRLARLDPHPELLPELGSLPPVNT
In short: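 Triplicate reactions, 1 h, room temperature. Guanidine HCl stop; Flashplate SPA counts. Activity relative to no-compound (100%) and no-enzyme (0%). IC50 over 100 nM–100 μM; Ki = IC50/2.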

MLL1 complex = MLL1 complex (Homo sapiens, UniProt Q03164); test: HMT selectivity assay; assay type: biochemical
Chain of MLL1 complex (Q9UBL3 whole entry): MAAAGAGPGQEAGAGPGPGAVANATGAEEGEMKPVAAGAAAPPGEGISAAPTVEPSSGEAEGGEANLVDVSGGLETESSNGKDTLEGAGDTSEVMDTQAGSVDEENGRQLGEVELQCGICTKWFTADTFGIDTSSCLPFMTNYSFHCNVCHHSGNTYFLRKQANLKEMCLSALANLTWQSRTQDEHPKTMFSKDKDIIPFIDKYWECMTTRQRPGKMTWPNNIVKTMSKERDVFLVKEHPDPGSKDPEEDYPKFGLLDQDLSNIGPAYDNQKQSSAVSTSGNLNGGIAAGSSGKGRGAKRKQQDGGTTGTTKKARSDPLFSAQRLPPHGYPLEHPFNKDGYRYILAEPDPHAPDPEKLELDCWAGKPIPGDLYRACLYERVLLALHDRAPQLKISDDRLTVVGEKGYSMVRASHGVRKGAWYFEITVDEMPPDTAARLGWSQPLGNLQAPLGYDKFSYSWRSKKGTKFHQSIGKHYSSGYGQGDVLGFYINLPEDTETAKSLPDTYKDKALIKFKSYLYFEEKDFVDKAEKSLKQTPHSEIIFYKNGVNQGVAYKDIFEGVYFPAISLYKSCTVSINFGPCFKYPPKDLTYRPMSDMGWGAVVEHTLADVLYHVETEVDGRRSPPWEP
Chain of MLL1 complex (Q03164 3745-3969): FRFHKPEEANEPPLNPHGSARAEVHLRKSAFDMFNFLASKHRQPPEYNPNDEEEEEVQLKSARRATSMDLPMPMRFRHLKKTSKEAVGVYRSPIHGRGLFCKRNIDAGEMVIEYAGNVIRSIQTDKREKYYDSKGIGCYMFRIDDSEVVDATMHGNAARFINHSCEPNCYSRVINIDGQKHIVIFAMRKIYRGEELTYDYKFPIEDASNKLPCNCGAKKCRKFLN
Chain of MLL1 complex (Q15291 whole entry, further chain): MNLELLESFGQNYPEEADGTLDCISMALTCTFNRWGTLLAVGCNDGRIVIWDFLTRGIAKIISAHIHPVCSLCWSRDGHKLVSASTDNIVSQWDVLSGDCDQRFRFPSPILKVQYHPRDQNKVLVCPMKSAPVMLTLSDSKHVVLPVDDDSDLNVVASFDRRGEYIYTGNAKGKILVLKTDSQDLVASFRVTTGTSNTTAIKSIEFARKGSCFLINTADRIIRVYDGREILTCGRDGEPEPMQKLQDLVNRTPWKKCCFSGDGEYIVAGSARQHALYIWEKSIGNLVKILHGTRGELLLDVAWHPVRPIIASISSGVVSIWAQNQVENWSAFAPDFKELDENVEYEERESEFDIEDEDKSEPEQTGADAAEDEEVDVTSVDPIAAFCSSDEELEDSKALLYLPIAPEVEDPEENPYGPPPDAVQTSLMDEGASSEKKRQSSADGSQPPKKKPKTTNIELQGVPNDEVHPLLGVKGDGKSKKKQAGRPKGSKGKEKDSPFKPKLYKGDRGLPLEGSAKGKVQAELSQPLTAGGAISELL
In short: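 Triplicate, 1 h at room temperature. Quenched with 7.5 M guanidine HCl; tritium read by Flashplate SPA. Normalised to no-compound and no-enzyme wells. IC50 from 100 nM–100 μM; Ki = IC50/2.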

EZH2 (PRC2 complex) = EZH2 (PRC2 complex) (Homo sapiens, UniProt Q15910); test: HMT selectivity assay; assay type: biochemical
In short: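 Triplicate, 1 h at room temperature. Guanidine HCl quench, then Flashplate CPM. 100% = no compound; 0% = no enzyme. IC50 over 100 nM–100 μM; Ki = IC50/2.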

PRMT3 = PRMT3 (Homo sapiens, UniProt O60678); test: HMT selectivity assay; assay type: biochemical
Chain of PRMT3 (O60678 whole entry, species assumed): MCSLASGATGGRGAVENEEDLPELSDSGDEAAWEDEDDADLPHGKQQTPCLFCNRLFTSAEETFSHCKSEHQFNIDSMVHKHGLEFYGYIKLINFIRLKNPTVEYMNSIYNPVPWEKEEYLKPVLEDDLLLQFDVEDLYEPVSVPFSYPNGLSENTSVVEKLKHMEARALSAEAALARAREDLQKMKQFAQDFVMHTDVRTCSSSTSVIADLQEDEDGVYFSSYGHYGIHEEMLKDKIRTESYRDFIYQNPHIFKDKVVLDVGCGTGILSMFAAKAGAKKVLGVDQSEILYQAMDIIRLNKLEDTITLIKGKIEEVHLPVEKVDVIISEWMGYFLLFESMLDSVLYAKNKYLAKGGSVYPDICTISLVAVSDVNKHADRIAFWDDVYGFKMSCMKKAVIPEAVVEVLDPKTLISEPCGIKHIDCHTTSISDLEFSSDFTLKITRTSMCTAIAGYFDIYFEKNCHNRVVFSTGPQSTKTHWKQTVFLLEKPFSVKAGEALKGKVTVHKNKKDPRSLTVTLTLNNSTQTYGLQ

PRMT5-MEP50 = PRMT5-MEP50 (Homo sapiens, UniProt O14744); test: HMT selectivity assay; assay type: biochemical
Chain of PRMT5-MEP50 (O14744 whole entry): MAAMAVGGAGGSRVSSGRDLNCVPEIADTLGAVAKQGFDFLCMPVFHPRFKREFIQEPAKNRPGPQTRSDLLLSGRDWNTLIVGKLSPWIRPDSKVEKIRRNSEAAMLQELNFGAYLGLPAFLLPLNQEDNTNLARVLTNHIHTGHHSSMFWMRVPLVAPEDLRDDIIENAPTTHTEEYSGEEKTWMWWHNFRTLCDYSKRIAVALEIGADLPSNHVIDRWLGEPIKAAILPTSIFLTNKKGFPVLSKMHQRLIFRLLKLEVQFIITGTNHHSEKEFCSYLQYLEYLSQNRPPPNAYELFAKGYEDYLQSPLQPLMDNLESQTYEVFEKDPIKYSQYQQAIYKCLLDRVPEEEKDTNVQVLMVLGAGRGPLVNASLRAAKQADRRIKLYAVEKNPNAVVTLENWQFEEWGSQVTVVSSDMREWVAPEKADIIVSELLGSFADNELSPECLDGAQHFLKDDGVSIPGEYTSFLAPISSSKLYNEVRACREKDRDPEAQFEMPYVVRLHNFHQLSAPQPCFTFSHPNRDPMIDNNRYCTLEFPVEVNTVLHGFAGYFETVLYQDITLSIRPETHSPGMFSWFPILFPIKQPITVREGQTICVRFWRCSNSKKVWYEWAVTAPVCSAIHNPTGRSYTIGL
Chain of PRMT5-MEP50 (Q9BQA1 whole entry partner): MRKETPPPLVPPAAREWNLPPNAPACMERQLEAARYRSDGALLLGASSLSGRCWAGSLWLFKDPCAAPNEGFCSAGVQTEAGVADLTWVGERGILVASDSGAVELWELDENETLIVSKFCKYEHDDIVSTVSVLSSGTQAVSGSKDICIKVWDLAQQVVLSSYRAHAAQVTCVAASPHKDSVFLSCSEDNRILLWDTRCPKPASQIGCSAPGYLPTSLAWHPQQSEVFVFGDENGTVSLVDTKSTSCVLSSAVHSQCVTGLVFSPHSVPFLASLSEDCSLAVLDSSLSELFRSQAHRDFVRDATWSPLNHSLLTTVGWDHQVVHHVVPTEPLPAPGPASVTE

EHMT1/GLP = target: T2, EHMT1/GLP (Homo sapiens, UniProt Q9H9B1); test: HMT selectivity assay; assay type: biochemical
T2 sequence (Q9H9B1 1-1298): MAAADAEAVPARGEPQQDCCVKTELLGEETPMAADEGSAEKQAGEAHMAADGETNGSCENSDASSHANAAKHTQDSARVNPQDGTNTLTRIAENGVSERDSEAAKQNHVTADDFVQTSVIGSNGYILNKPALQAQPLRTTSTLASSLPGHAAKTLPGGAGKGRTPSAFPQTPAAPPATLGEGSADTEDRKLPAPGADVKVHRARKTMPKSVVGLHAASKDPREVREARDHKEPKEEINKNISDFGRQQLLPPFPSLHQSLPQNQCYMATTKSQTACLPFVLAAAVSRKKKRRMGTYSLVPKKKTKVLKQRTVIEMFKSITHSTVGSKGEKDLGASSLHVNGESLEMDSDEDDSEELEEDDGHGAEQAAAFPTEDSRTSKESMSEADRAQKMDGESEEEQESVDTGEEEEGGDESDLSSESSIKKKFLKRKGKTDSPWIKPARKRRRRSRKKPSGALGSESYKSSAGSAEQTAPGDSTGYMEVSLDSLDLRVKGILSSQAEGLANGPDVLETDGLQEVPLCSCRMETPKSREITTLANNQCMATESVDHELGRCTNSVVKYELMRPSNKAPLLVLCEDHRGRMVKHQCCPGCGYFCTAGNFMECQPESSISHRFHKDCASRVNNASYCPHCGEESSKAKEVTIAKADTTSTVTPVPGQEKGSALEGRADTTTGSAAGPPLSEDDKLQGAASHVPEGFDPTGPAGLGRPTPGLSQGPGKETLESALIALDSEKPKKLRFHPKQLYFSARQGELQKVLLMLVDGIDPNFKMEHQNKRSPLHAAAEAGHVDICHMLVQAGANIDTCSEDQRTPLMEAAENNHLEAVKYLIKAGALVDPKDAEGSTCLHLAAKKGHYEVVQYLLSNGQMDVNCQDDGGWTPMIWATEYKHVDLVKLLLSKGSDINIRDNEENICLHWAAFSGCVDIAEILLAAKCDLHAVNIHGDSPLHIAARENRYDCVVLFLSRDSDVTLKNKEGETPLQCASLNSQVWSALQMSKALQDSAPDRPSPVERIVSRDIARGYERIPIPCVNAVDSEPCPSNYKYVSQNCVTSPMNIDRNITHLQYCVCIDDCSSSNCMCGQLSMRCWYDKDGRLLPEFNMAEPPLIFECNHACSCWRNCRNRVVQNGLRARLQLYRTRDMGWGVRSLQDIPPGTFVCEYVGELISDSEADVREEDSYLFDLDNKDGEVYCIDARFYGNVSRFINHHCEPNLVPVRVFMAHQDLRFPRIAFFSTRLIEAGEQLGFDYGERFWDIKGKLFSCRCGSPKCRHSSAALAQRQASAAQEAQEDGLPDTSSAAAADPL
In short: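 Stopped with 7.5 M guanidine HCl, then Flashplate CPM. No compound = 100%, no enzyme = 0%. IC50 from 100 nM–100 μM; Ki = IC50/2.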

SETD8 = target: T3, SETD8 (Homo sapiens, UniProt Q9NQR1); test: HMT selectivity assay; assay type: biochemical
T3 sequence (Q9NQR1 1-393): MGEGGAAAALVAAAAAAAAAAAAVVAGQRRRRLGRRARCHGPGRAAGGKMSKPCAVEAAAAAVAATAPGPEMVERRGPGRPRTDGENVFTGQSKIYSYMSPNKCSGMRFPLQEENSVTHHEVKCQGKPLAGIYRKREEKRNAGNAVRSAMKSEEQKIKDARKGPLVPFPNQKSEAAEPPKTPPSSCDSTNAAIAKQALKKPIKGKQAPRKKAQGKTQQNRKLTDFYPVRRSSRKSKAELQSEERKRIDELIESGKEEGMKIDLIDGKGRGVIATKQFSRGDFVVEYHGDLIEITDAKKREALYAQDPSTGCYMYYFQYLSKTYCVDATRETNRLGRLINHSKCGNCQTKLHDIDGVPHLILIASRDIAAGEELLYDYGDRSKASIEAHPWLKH
In short: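 Triplicate, 1 h at room temperature. Guanidine HCl stop; Flashplate SPA CPM. No compound = 100%, no enzyme = 0%. IC50 over 100 nM–100 μM; Ki = IC50/2.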

haspin catalytic domain = target: T4, haspin catalytic domain (Homo sapiens, UniProt Q8TF76); test: Differential scanning fluorimetry on haspin catalytic domain; assay type: binding; conditions: 10 μM compound
T4 sequence (Q8TF76 484-798 limits assumed): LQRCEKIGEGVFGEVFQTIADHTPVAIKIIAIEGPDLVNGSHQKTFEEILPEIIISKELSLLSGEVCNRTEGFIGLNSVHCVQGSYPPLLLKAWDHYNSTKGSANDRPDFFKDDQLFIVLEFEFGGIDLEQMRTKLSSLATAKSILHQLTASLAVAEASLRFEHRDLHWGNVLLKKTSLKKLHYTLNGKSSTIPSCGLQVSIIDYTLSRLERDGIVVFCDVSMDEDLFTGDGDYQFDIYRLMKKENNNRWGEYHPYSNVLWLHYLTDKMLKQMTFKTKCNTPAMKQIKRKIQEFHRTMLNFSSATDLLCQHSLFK

SETD7 = target: T5, SETD7 (Homo sapiens, UniProt Q8WTS6); test: HMT selectivity assay; assay type: biochemical
T5 sequence (Q8WTS6 1-366): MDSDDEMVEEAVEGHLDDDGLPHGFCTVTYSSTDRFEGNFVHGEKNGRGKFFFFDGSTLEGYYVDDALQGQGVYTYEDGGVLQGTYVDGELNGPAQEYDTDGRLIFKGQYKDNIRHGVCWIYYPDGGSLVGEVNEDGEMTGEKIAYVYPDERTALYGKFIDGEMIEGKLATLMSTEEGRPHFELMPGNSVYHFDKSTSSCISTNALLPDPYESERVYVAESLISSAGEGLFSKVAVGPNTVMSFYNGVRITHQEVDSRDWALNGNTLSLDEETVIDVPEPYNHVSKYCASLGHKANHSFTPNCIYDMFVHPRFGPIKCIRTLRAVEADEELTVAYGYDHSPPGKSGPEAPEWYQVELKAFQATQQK
In short: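 Triplicate, room temperature, 1 h. Stopped with 7.5 M guanidine HCl; Flashplate CPM. Normalised to no-compound and no-enzyme controls. IC50 from 100 nM–100 μM; Ki = IC50/2.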

Chain of SUV39H2 (Q9H5I1 whole entry, species assumed): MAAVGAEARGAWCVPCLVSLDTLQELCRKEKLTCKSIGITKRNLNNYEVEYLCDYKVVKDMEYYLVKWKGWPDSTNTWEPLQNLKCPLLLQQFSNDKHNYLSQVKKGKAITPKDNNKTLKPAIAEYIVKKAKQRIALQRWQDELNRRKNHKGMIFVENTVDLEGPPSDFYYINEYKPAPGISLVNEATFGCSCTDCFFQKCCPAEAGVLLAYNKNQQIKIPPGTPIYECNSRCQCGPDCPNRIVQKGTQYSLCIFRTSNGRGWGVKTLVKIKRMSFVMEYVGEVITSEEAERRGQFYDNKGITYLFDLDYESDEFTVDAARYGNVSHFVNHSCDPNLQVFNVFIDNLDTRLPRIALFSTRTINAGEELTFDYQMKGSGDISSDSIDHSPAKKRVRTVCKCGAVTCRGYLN

**Q.** For Nc1ncnc2c1c(Br)cn2[C@@H]1O[C@H](CSCC[C@H](N)C(=O)O)[C@@H](O)[C@H]1O [BrSAH, N7-Bromo-deaza-S-adenosyl-L-homocysteine], which “activity against SUV39H2” value (SUV39H2) is on record?
**A.** inactive

**Q.** What about the Ki (SUV39H2; SUV39H2, compound 100 nM to 100 μM, SAM = Km) of the same molecule?
**A.** No inhibition

**Q.** And the “activity against EHMT2/G9a” value (EHMT2/G9a)?
**A.** inactive

**Q.** What about the Ki (EHMT2/G9a; G9a, compound 100 nM to 100 μM, SAM = Km) of the same molecule?
**A.** No inhibition

**Q.** And the “activity against MLL” value (MLL1 complex)?
**A.** inactive

**Q.** And the Ki (MLL1 complex; MLL, compound 100 nM to 100 μM, SAM = Km)?
**A.** No inhibition

**Q.** And the “activity against EZH2 (present in the PRC2 complex)” value (EZH2 (PRC2 complex))?
**A.** inactive

**Q.** What about the Ki (EZH2 (PRC2 complex); PRC2, compound 100 nM to 100 μM, SAM = Km) of the same molecule?
**A.** No inhibition

**Q.** And the IC50 (PRMT3)?
**A.** 2 µM

**Q.** And the “times less active against PRMT3 than DOT1L” value (PRMT3; IC50 ratio versus DOT1L)?
**A.** about 25

**Q.** And the IC50 (PRMT5-MEP50)?
**A.** 2 µM

**Q.** What about the “times less active against PRMT5 than DOT1L” value (PRMT5-MEP50; IC50 ratio versus DOT1L) of the same molecule?
**A.** about 25

**Q.** And the “activity against EHMT1/GLP” value (EHMT1/GLP)?
**A.** inactive

**Q.** What about the Ki (EHMT1/GLP; EHMT1, compound 100 nM to 100 μM, SAM = Km) of the same molecule?
**A.** No inhibition

**Q.** And the “activity against SETD8” value (SETD8)?
**A.** inactive

**Q.** And the Ki (SETD8; SETD8, compound 100 nM to 100 μM, SAM = Km)?
**A.** No inhibition

**Q.** What about the “binding to the haspin catalytic domain by differential scanning fluorimetry” value (haspin catalytic domain) of the same molecule?
**A.** no binding

**Q.** And the “activity against SETD7” value (SETD7)?
**A.** inactive

**Q.** What about the Ki (SETD7; SETD7, compound 100 nM to 100 μM, SAM = Km) of the same molecule?
**A.** No inhibition

Source: publication PMC4780262 (Bioorganic & medicinal chemistry, 2013)
